Data as given in paper PMC9753534 (ACS Omega, 2022).

What was measured:
[1] = molecular target: EGFR^WT (Homo sapiens, UniProt P00533); test: HTRF kinase inhibitory assay, EGFR^WT; assay type: biochemical
[2] = tested on: MCF-7 cell line; test: MTT antiproliferative test, MCF-7; assay type: cell-based; conditions: Homo sapiens, MCF7, read-out: IC50 (n = 3), antiproliferative effect vs MCF-7
[3] = molecular target: EGFR^T790M (Homo sapiens, UniProt P00533, T790M); test: biochemical; assay type: biochemical
[4] = tested on: A549 cell line; test: MTT antiproliferative test, A549; assay type: cell-based; conditions: Homo sapiens, A549, read-out: IC50 (n = 3), antiproliferative effect vs A549
[5] = Antioxidant activity by ABTS method; conditions: absorbance at 734 nm
Procedure, shortened: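 ABTS radical cation was generated by mixing ammonium peroxodisulfate (65 mmol/dm3) with ABTS in phosphate buffer pH 7.4 and leaving it overnight. The stock was diluted in phosphate buffer pH 7.4 and A734 was read. Test compound was added after 1 min, mixed, and A734 was re-read. Results are expressed as trolox equivalents from a linear trolox calibration (absorbance decrease vs concentration).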

Row | IC50 [1] | IC50 [2] | IC50 [3] | times the activity of gefitinib vs EGFR^T790M ([3]; ratio of IC50 vs gefitinib) | IC50 [4] | Structure (SMILES) | radical scavenging activity (ABTS) [5]
1 | 0.29 ± 0.05 µM | 8.57 ± 0.31 µM | 7.89 ± 0.31 µM | 2.71 times | 5.09 ± 0.15 µM | N#Cc1sc2sc(C#N)c(N)c2c1N [Compound 1, 3,4-diaminothieno[2,3-b]thiophene-2,5-dicarbonitrile] | –
2 | 2.02 ± 0.12 µM | 17.3 ± 0.71 µM | 15.1 ± 0.51 µM | – | 7.54 ± 0.32 µM | N=c1c2sc3sc4c(=N)n(-c5ccccc5)c(=O)[nH]c4c3c2[nH]c(=O)n1-c1ccccc1 [Compound 5, 1,8-Diimino-2,7-diphenyl-1,4,7,8-tetrahydro-2H,5H-9,10-dithia-2,4,5,7-tetraaza-indeno[1,2-a]indene-3,6-dione] | 70%
3 | 3.27 ± 0.16 µM | 17.3 ± 0.71 µM | 16.3 ± 0.61 µM | – | 8.27 ± 0.16 µM | Nc1c(-c2nnn[nH]2)sc2sc(-c3nnn[nH]3)c(N)c12 [Compound 7, 2,5-Di(1H-tetrazol-5-yl)thieno[2,3-b]thiophene-3,4-diamine] | –
4 | – | 21.8 ± 1.85 µM | – | – | 19.3 ± 1.85 µM | C#Cc1cccc(Nc2ncnc3cc(OCCOC)c(OCCOC)cc23)c1 [erlotinib, reference compound] | –
